Measured values published in ChEMBL document CHEMBL4689842, “EUbOPEN Chemogenomics Library wave 1” (2021).
Values joined by “and” are separate entries in the source; they are usually repeats but may differ in a detail not shown here. Equal values may be shown once.

Tests used:
Format in all cases: toxicity, cell-based
[1] = system: HEK-293T; assay: Multiplex assay against HEK293T; conditions: human, 24 h, 10 µM, compound concentration 10 uM;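 for Population Tubulin-Different-Phenotype (%): share of the cells with healthy nuclei that show this phenotype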
Outline: (§1)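 Four dyes were applied at seeding to live cells: Hoechst33342, BioTracker Green Microtubule Cytoskeleton Dye, MitoTracker Red and Annexin V Alexa Fluor 680. Imaging after compound addition used a CQ1 microscope at 37°C and 5% CO2. CellPathfinder machine-learning gating then sorted cells into Hoechst high-intensity objects or normal cells, normal cells into healthy, pyknosed or fragmented nuclei, and pyknosed cells into mitotic or apoptotic, with tubulin, mitochondrial-mass and membrane-permeability phenotypes given as per cents of healthy-nucleus cells.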

[2] = system: Fibroblast; assay: Incucyte cell viability with human fibroblast; conditions: 10 µM, compound concentration 10 uM; note: filed as whole numbers so only -1 and 0 and 1 occur
[3] = system: HEK-293T; assay: Incucyte cell viability with HEK293T; conditions: human, 10 µM, compound concentration 10 uM; note: filed as whole numbers so only -1 and 0 and 1 occur
[4] = system: U2OS; assay: Incucyte cell viability with U2OS; conditions: human, 10 µM, compound concentration 10 uM; note: filed as whole numbers so only -1 and 0 and 1 occur
[5] = system: U2OS; assay: Multiplex assay against U2OS; conditions: human, 10 µM, compound concentration 10 uM; outline: as §1
[6] = 0 h, replicate number 1, timepoint 0 hours
[7] = 12 h, replicate number 1, timepoint 12 hours
[8] = 18 h, replicate number 1, timepoint 18 hours
[9] = 24 h, replicate number 1, timepoint 24 hours
[10] = 6 h, replicate number 1, timepoint 6 hours

## O=C(O)c1ccc2c(c1)nc(Nc1cccc(Cl)c1)c1ccncc12 [SILMITASERTIB]
[1]; replicate 1
  Population Tubulin-Different-Phenotype (%): 5% and 15%
  Total Cell Count: 718 and 592
[1]; replicate 2
  Population Apoptotic (%): 9% and 4%
  Population Fragmented Nuclei (%): 15% and 30%
  Population Healthy Nuclei (%): 79% and 67%
  Population Hoechst High Intensity Objects (%): 7% and 4%
  Population Membrane Permeable-Phenotype (%): 9% and 4%
  Population Mitochondria Different-Phenotype (%): 6% and 0%
  Population Mitotic Cells (%): 90% and 95%
  Population Normal (%): 92% and 95%
  Population Pyknosed Nuclei (%): 4% and 1%
  Total Cell Count: 1562 and 3163
[2]; [6]
  Growth Rate: 0
[2]; [7]
  Growth Rate: 1
[2]; [8]
  Growth Rate: 0
[2]; 18 h, replicate number 2, timepoint 18 hours
  Growth Rate: 1
[2]; [9]
  Growth Rate: 0
[2]; 24 h, replicate number 2, timepoint 24 hours
  Growth Rate: 1
[3]; [6]
  Growth Rate: 0
[3]; [10]
  Growth Rate: 0
[3]; [7]
  Growth Rate: 0
[3]; [8]
  Growth Rate: 0
[3]; [9]
  Growth Rate: 0
[4]; [6]
  Growth Rate: 0
[4]; 0 h, replicate number 2, timepoint 0 hours
  Growth Rate: 1
[4]; [10]
  Growth Rate: 1
[4]; 6 h, replicate number 2, timepoint 6 hours
  Growth Rate: 0
[4]; [7]
  Growth Rate: 0
[4]; [8]
  Growth Rate: 0
[4]; [9]
  Growth Rate: 0
[5]; 12 h, replicate 1
  Population Apoptotic (%): 50% and 36%
  Population Fragmented Nuclei (%): 5%
  Population Healthy Nuclei (%): 87% and 85%
  Population Hoechst High Intensity Objects (%): 4%
  Population Membrane Permeable-Phenotype (%): 11% and 8%
  Population Mitotic Cells (%): 50% and 63%
  Population Normal (%): 95%
  Population Pyknosed Nuclei (%): 7%
  Population Tubulin-Different-Phenotype (%): 19% and 32%
  Total Cell Count: 163 and 151
[5]; 12 h, replicate 2
  Population Apoptotic (%): 33%
  Population Fragmented Nuclei (%): 6% and 8%
  Population Healthy Nuclei (%): 90%
  Population Hoechst High Intensity Objects (%): 6% and 13%
  Population Membrane Permeable-Phenotype (%): 10% and 4%
  Population Mitochondria Different-Phenotype (%): 27% and 26%
  Population Mitotic Cells (%): 66%
  Population Normal (%): 93% and 86%
  Population Pyknosed Nuclei (%): 2% and 4%
  Population Tubulin-Different-Phenotype (%): 31% and 18%
  Total Cell Count: 140 and 110
[5]; 24 h, replicate 1
  Population Apoptotic (%): 23% and 50%
  Population Fragmented Nuclei (%): 9% and 4%
  Population Healthy Nuclei (%): 82% and 91%
  Population Hoechst High Intensity Objects (%): 1% and 3%
  Population Membrane Permeable-Phenotype (%): 14% and 6%
  Population Mitochondria Different-Phenotype (%): 20% and 35%
  Population Mitotic Cells (%): 76% and 50%
  Population Normal (%): 98% and 96%
  Population Pyknosed Nuclei (%): 8% and 4%
  Population Tubulin-Different-Phenotype (%): 33% and 35%
  Total Cell Count: 208 and 206
[5]; 24 h, replicate 2
  Population Apoptotic (%): 25% and 11%
  Population Fragmented Nuclei (%): 8%
  Population Healthy Nuclei (%): 83% and 76%
  Population Hoechst High Intensity Objects (%): 4%
  Population Membrane Permeable-Phenotype (%): 10% and 5%
  Population Mitochondria Different-Phenotype (%): 41%
  Population Mitotic Cells (%): 75% and 88%
  Population Normal (%): 95%
  Population Pyknosed Nuclei (%): 7% and 14%
  Population Tubulin-Different-Phenotype (%): 31% and 30%
  Total Cell Count: 168 and 127
